How the values were obtained:
Format in all cases: functional, cell-based
[1] = tested on: L1210; test: Ratio of in vitro cytotoxicity against mouse tumor L1210 cell line (resistant to Cisplatin) to that of sensitive L1210 cell line
Summary of the method: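 Resistant and sensitive L1210 cells in suspension culture, RPMI 1640 with 10% heat-inactivated FCS, no antibiotics, 37 °C, 5% CO2. Cells seeded at 10^5 cells/mL and exposed 48 h to platinum complexes. MTT read at 570 nm after solubilizing in 2-propanol. IC50 is 50% absorbance drop versus control; ratio is resistant IC50 over sensitive IC50.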

[2] = tested on: IGROV-1; test: In vitro cytotoxicity against human tumor IGROV cell line (ovarian cancer)
Summary of the method: (§1)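 Cells kept in log-phase culture in RPMI 1640 with Hepes and phenol red, 10% FCS, penicillin 100 IU/mL and streptomycin 100 µg/mL. Complexes dissolved in water and diluted in full medium, then added after 48 h preincubation in 96-well plates. Incubation 120 h at 37 °C, 8.5% CO2. IC50 read by sulforhodamine-B microculture test.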

[3] = tested on: A498; test: In vitro cytotoxicity against human tumor A498 cell line (renal cancer); summary of the method: as §1
[4] = tested on: M19-MEL; test: In vitro cytotoxicity against human tumor M19 cell line (melanoma cancer); summary of the method: as §1
[5] = tested on: MCF7; test: In vitro cytotoxicity against human tumor MCF-7 cell line (breast cancer); summary of the method: as §1
[6] = tested on: L1210; test: In vitro cytotoxicity against mouse tumor L1210 cell line (sensitive to Cisplatin)
Summary of the method: (§2)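 Suspension culture in RPMI 1640 with 10% heat-inactivated fetal calf serum, no antibiotics, 37 °C, 5% CO2. Cells seeded at 10^5 cells/mL in 96-well plates and exposed 48 h to a range of platinum complex concentrations. MTT added, 4 h at 37 °C, then wash with PBS. Dye taken up in 2-propanol, absorbance read at 570 nm. IC50 taken as 50% absorbance drop versus drug-free control.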

[7] = tested on: WiDr; test: In vitro cytotoxicity against human tumor WIDR cell line (colon cancer); summary of the method: as §1
[8] = tested on: NCI-H226; test: In vitro cytotoxicity against human tumor H226 cell line (nonsmall cell lung cancer); summary of the method: as §1
[9] = tested on: EVSA-T; test: In vitro cytotoxicity against human tumor EVSA-T cell line (breast cancer); summary of the method: as §1
[10] = tested on: L1210; test: In vitro cytotoxicity against mouse tumor L1210 cell line (resistant to Cisplatin); summary of the method: as §2

Row | Substance | Ratio [1] | IC50 [2] [µM] | IC50 [3] [µM] | IC50 [4] [µM] | IC50 [5] [µM] | IC50 [6] [µM] | IC50 [7] [µM] | IC50 [8] [µM] | IC50 [9] [µM] | IC50 [10] [µM]
1 | [{cis-Pt(NH3)2Cl}2(-pzn)](NO3)2 [listing 1 of 2 here] | 3.5 | – | – | – | – | – | – | – | – | –
2 | CISPLATIN [listing 1 of 2 here] | – | 0.6 | 7.5 | 1.9 | 2.3 | 2.2 | 3.2 | 10.9 | 1.4 | –
3 | CISPLATIN [listing 2 of 2 here] | 6.6 | – | – | – | – | – | – | – | – | –
4 | [{cis-Pt(NH3)2Cl}2(-pzn)]Cl2 [listing 1 of 2 here] | – | 0.8 | 54.1 | 21.4 | 15.5 | 1.2 | 2 | > 91.9 | 42.5 | 2.5
5 | [{cis-Pt(NH3)2Cl}2(-pdn)](NO3)2 [listing 1 of 2 here] | 3.7 | – | – | – | – | – | – | – | – | –
6 | [{cis-Pt(NH3)2Cl}2(-pzn)](NO3)2 [listing 2 of 2 here] | – | 1 | 63.5 | 20.9 | 17 | 1 | 2.4 | > 85.2 | 47 | 3.5
7 | [{cis-Pt(NH3)2Cl}2(-pdn)](NO3)2 [listing 2 of 2 here] | – | 0.2 | 53 | 7.2 | 23 | 5.7 | 13.3 | > 85.2 | > 85.2 | 21.3
8 | [{cis-Pt(NH3)2Cl}2(-pzn)]Cl2 [listing 2 of 2 here] | 2.1 | – | – | – | – | – | – | – | – | –
